In ChEMBL document CHEMBL2346638, “Secondary amines containing one aromatic nitro group: preparation, nitrosation, sustained nitric oxide release, and the synergistic effects of released nitric oxide and an arginase inhibitor on vascular smooth muscle cell proliferation” (Bioorg Med Chem, 2013):
Active and inactive are the calls of the source. The calls are words filed in the database; no cut-off is given here.

How the values were obtained:
[1] = Toxicity in HASMC assessed as cell viability at 20 uM after 96 hrs by MTT assay relative to control; format: cell-based; details: human, HASMC cells; read-out: Activity
In short: (§1)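 Serum-starved HASMCs (3000–3500 cells/well) received compound in complete SMC medium (2% FBS) with 1% DMSO at 0.1, 1, 5, 10 or 20 µM for 48 h. Fresh medium was then added and cells grew a further 48 h (96 h total). MTT 4–6 h at 37 °C, solubilized, A570 as % of medium-only control; 1% DMSO vehicle; triplicate; t-test versus vehicle.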

[2] = Toxicity in HASMC assessed as cell viability at 10 uM after 96 hrs by MTT assay relative to control; format: cell-based; details: human, HASMC cells; read-out: Activity; in short: as §1
[3] = Toxicity in HASMC assessed as cell viability at 5 uM after 96 hrs by MTT assay relative to control; format: cell-based; details: human, HASMC cells; read-out: Activity; in short: as §1
[4] = Toxicity in HASMC assessed as cell viability at 1 uM after 96 hrs by MTT assay relative to control; format: cell-based; details: human, HASMC cells; read-out: Activity; in short: as §1
[5] = Toxicity in HASMC assessed as cell viability at 0.1 uM after 96 hrs by MTT assay relative to control; format: cell-based; details: human, HASMC cells; read-out: Activity; in short: as §1
HASMC [6] = test: Toxicity in HASMC assessed as cell viability using calcein AM and ethidium homodimer-1 by LIVE/DEAD assay; format: cell-based; details: human
In short: (§2)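 HASMCs in black plates were exposed for 96 h to compound at 0.1–20 µM in medium with 1% DMSO. Floating dead cells were pelleted, washed in PBS and returned to their wells. Cells were stained with Eth-1 (0.5 µM) and calcein AM (0.25 µM) for 45 min at room temperature, then read at ex/em 495/530 and 528/645 nm. Triplicate; t-test versus vehicle.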

HASMC [7] = test: Induction of nitric oxide release in HASMC at 5 to 20 uM after 60 mins by DAF-FM DA assay; format: functional, cell-based; details: Homo sapiens
HASMC [8] = test: Antiproliferative activity against HASMC using calcein AM and ethidium homodimer-1 at <= 20 uM by LIVE/DEAD assay; format: functional, cell-based; details: Homo sapiens; in short: as §2
HASMC [9] = test: Antiproliferative activity against HASMC at <= 20 uM after 96 hrs by MTT assay; format: functional, cell-based; details: Homo sapiens; in short: as §1
[10] = Half life of the compound in presence of glutathione; format: physicochemical; details: gsh
In short: (§3)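 The same protocol was used in 1X PBS containing 5 mM reduced glutathione: donor at 0.0125 M, room temperature, timed aliquots over about 20 days. Supernatants were mixed with Griess reagent and absorbance read at 550 nm; no new calibration was needed.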

[11] = Half life of the compound; format: physicochemical
In short: (§4)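 Nitrosated compound was stirred in 1X PBS at 0.0125 M (0.0250 M NO) at room temperature. Aliquots were taken hourly to 12 h, every 4 h to 24 h, every 8 h to 48 h, then every 24 h. Aliquots were centrifuged and triplicate supernatants mixed with Griess reagent for 5 min. Absorbance at 550 nm was plotted against time.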

[12] = Induction of nitric oxide release in phosphate buffered saline up to 20 days by Griess reagent test in presence of glutathione; format: physicochemical; details: buffer, 480 h; in short: as §3
[13] = Induction of nitric oxide release in phosphate buffered saline up to 20 days by Griess reagent test; format: physicochemical; design: concentration or dose not given beside the values; details: buffer, 480 h; in short: as §4
[14] = Nitrosation of the compound in glacial acetic acid/tetrahydrofuran after 24 to 48 hrs by IR spectroscopy analysis in presence of glutathione; format: physicochemical
[15] = Nitrosation of the compound in glacial acetic acid/tetrahydrofuran after 24 to 48 hrs by IR spectroscopy analysis; format: physicochemical
[16] = Nitrosation of the compound in glacial acetic acid/tetrahydrofuran after 5 to 8 hrs by IR spectroscopy analysis; format: physicochemical
HASMC [17] = test: Induction of cell proliferation in HASMC at 0.1 to 5 uM after 96 hrs by MTT assay; format: cell-based; details: human
HASMC [18] = test: Antiproliferative activity against HASMC at 5 mM after 96 hrs by MTT assay; format: functional; details: Homo sapiens
In short: (§5)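 HASMCs at passage six or later were seeded at 3000–3500 cells/well, attached 16–24 h at 37 °C, then serum-starved 24–48 h. iNOS was induced with LPS (50 µg/mL) plus IFN-γ (50 ng/mL) for 6 h at 37 °C. ABH was then given in SMC medium at 1, 10, 100 µM, 1.0 and 5.0 mM over two 48 h feeds. MTT absorbance was read at 570 nm; duplicate determinations.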

HASMC [19] = test: Antiproliferative activity against HASMC at 1 mM after 96 hrs by MTT assay; format: functional; details: Homo sapiens; in short: as §5
HASMC [20] = test: Induction of nitric oxide release in HASMC at 0.001 to 5 mM after 60 mins by DAF-FM DA assay; details: Homo sapiens
[21] = Nitrosation of the compound in glacial acetic acid/tetrahydrofuran after 5 to 8 hrs by IR spectroscopy analysis in presence of glutathione; format: physicochemical
HASMC [22] = test: Antiproliferative activity against HASMC at 20 uM after 96 hrs by MTT assay; format: functional, Homo sapiens; in short: as §1
HASMC [23] = test: Antiproliferative activity against HASMC using calcein AM and ethidium homodimer-1 at 20 uM by LIVE/DEAD assay in presence of S-2-amino-6-boronic acid; format: functional, cell-based; details: Homo sapiens
In short: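 HASMCs in black plates were induced with LPS/IFN-γ for 6 h, then given 20 µM donor plus 5 mM ABH for two 48 h periods. Detached cells were pelleted, washed and returned to their wells. Staining used ethidium homodimer-1 (0.5 µM) and calcein AM (0.25 µM) for 45 min at room temperature. Live cells were read at 495/530 nm and dead cells at 528/645 nm.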

HASMC [24] = test: Antiproliferative activity against HASMC at 20 uM after 96 hrs by MTT assay in presence of S-2-amino-6-boronic acid; format: functional, cell-based; details: Homo sapiens
In short: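 HASMCs were induced with LPS (50 µg/mL) and IFN-γ (50 ng/mL) for 6 h at 37 °C. Cytokines were removed and cells were treated with 5 mM ABH plus donor (20 µM) in SMC medium for 48 h at 37 °C. A second dose was added, followed by a further 48 h. Readout was MTT absorbance at 570 nm.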

HASMC [25] = test: Induction of nitric oxide release in HASMC at 20 uM after 60 mins by DAF-FM DA assay in presence of S-2-amino-6-boronic acid; format: functional, cell-based; details: Homo sapiens
In short: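 After LPS/IFN-γ induction (6 h), HASMCs were treated with 20 µM donor plus 5 mM ABH over 96 h. Cells were then loaded with DAF-FM DA (10 µM) for 60 min at room temperature in the dark, washed three times, left to de-esterify, and read at ex/em 495/515 nm.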

half-life [11] | Activity [13] | SMILES | viability at 96 h, 20 µM [1] | viability at 96 h, 10 µM [2] | viability at 96 h, 5 µM [3] | viability at 96 h, 1 µM [4] | viability at 96 h, 0.1 µM [5] | Activity (HASMC [6]) | Activity (HASMC [7]) | Activity (HASMC [8]) | Activity (HASMC [9]) | further results
– | – | CCCCCCCCCNc1ccc([N+](=O)[O-])c(NCCCCCCCCC)c1 | 86% | 84.5% | 86% | 86.3% | 87% | Non-toxic | – | – | – | –
– | – | CCCCCCCCCNc1cccc(NCCCCCCCCC)c1[N+](=O)[O-] | 68% | 73% | 75% | 78% | 82% | Toxic | – | – | – | –
93 h | 2.13% | CCCCCCCCN(N=O)c1cccc(N(CCCCCCCC)N=O)c1[N+](=O)[O-] | – | – | – | – | – | – | Active | Active | Active | half-life [10]: 123 h; Activity [12]: 1.32%; Activity [14]: 100%; Activity [15]: 100%
– | – | CCCCCCNc1ccc([N+](=O)[O-])c(NCCCCCC)c1 | 87% | 85.9% | 84% | 86.1% | 85.1% | Non-toxic | – | – | – | –
– | – | CCCCCCCCNc1ccc([N+](=O)[O-])c(NCCCCCCCC)c1 | 85.4% | 84% | 87.2% | 89.6% | 84.6% | Non-toxic | – | – | – | –
– | – | CCCCCCCCCCNc1cccc(NCCCCCCCCCC)c1[N+](=O)[O-] | 65% | 69% | 70% | 75.5% | 76.8% | Toxic | – | – | – | –
60 h | 3% | CCCCCCCCCCN(N=O)c1ccc([N+](=O)[O-])c(N(CCCCCCCCCC)N=O)c1 | – | – | – | – | – | – | Active | Active | Active | Activity [16]: 100%
– | – | CCCCCCCCCCNc1ccc([N+](=O)[O-])c(NCCCCCCCCCC)c1 | 84% | 84% | 88% | 87.4% | 89% | Non-toxic | – | – | – | –
126 h | 2.02% | CCCCCCCN(N=O)c1cccc(N(CCCCCCC)N=O)c1[N+](=O)[O-] | – | – | – | – | – | – | inactive | Active | Active | Activity (HASMC [17]): Toxic; Activity [15]: 100%
– | – | N[C@@H](CCCCB(O)O)C(=O)O | – | – | – | – | – | – | – | – | – | inhibition at 5000 µM (HASMC [18]): 48%; inhibition at 1000 µM (HASMC [19]): 35%; Activity (HASMC [20]): Active
– | – | CCCCCCCCNc1cccc(NCCCCCCCC)c1[N+](=O)[O-] | 82.8% | 83.2% | 82.9% | 89.7% | 86.2% | Non-toxic | – | – | – | –
83 h | 2.63% | CCCCCCCCN(N=O)c1ccc([N+](=O)[O-])c(N(CCCCCCCC)N=O)c1 | – | – | – | – | – | – | Active | Active | Active | Activity [16]: 100%
69 h | 2.83% | CCCCCCCCCN(N=O)c1ccc([N+](=O)[O-])c(N(CCCCCCCCC)N=O)c1 | – | – | – | – | – | – | Active | Active | Active | half-life [10]: 109 h; Activity [12]: 1.29%; Activity [21]: 100%; Activity [16]: 100%
80 h | 2.32% | CCCCCCCCCN(N=O)c1cccc(N(CCCCCCCCC)N=O)c1[N+](=O)[O-] | – | – | – | – | – | – | Active | – | – | Activity [15]: 100%
62 h | 2.6% | CCCCCCCCCCN(N=O)c1cccc(N(CCCCCCCCCC)N=O)c1[N+](=O)[O-] | – | – | – | – | – | – | Active | – | – | half-life [10]: 108 h; Activity [12]: 1.9%; Activity [14]: 100%; Activity [15]: 100%
87 h | 2.48% | CCCCCCCN(N=O)c1ccc([N+](=O)[O-])c(N(CCCCCCC)N=O)c1 | – | – | – | – | – | – | Active | Active | Active | Activity [16]: 100%
– | – | CCCCCCNc1cccc(NCCCCCC)c1[N+](=O)[O-] | 81% | 81% | 84% | 82% | 82.2% | Non-toxic | – | – | – | –
– | – | CCCCCCCNc1cccc(NCCCCCCC)c1[N+](=O)[O-] | 80% | 81% | 82% | 80% | 81.6% | Non-toxic | – | – | – | –
– | – | CCCCCCCNc1ccc([N+](=O)[O-])c(NCCCCCCC)c1 | 85.6% | 86% | 87.6% | 87% | 88.3% | Non-toxic | – | – | – | –
105 h | 2.34% | CCCCCCN(N=O)c1ccc([N+](=O)[O-])c(N(CCCCCC)N=O)c1 | – | – | – | – | – | – | Active | Active | Active | Activity (HASMC [22]): 23%; inhibition (HASMC [23]): Active; inhibition (HASMC [24]): Active; half-life [10]: 126 h; Activity [12]: 0.84%; Activity [21]: 100%; Activity [16]: 100%; Activity (HASMC [25]): Active
140 h | 1.85% | CCCCCCN(N=O)c1cccc(N(CCCCCC)N=O)c1[N+](=O)[O-] | – | – | – | – | – | – | Active | Active | Active | Activity (HASMC [22]): 18%; inhibition (HASMC [23]): Active; inhibition (HASMC [24]): Active; Activity [15]: 100%; Activity (HASMC [25]): Active
